Activity calls are given as the source filed them.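 How the source made its calls: active means inhibitors lowering the signal whose fitted half-maximal concentration is at most twice the top valid tested dose; inconclusive means flat curve with partial inhibition, or a poor curve fit; inactive means effect opposite to expected, flat near zero, or too weak.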
target: PvdQ acyl-homoserine lactone acylase (Pseudomonas aeruginosa LESB58); assay: PvdQ acylase inhibitors, dose response, biochemical, 4-MU laurate fluorescence, dry powder, set 3 (AID 623991); conditions: Purified PvdQ, 4-MU laurate hydrolysis
Outline: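 Test system – P. aeruginosa PvdQ acylase · Measured by – fluorescence, excitation 303–367 nm, emission 440–460 nm, reads at 0 and 60 min · Times – 30 min enzyme-compound pre-incubation, then 60 min substrate reaction, room temperature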

Structure (SMILES)	AC50 [nM]
N#CC(c1ccc(F)cc1)c1cccc(C(F)(F)F)n1 (stereo not given)	4.71
N#CC(c1ccc(Cl)cc1)c1cccc(Cl)n1 (stereo not given)	36.8
N#CC(c1ccc(C(F)(F)F)c(Cl)n1)c1ccccc1OC(F)(F)F (stereo not given)	12200
N#CC(c1ccc(Cl)cc1)c1ccccn1 (stereo not given)	296
N#CC(c1ccc(F)cc1)c1cccc(Cl)n1 (stereo not given)	119
CN(C)CCCC(C#N)c1ccc(Cl)cc1 (stereo not given)	17900
COCCOCCC(C#N)c1ccc(Cl)cc1 (stereo not given)	7770
CCCCC(C#N)c1ccc(F)cc1 (stereo not given)	607
CCCCC(C#N)c1ccc(Cl)cc1 (stereo not given)	1070
N#CC(c1cccc(Cl)n1)c1ccc(Cl)cc1F (stereo not given)	15.6
N#CC1c2ccc(Cl)cc2CCc2cccnc21 (stereo not given)	11200
N#CC(c1ccc(Cl)cc1)N1CCCC1 (stereo not given)	1830
N#CC(c1cccc(C(F)(F)F)n1)c1ccc(Cl)cc1F (stereo not given)	< 3
CCCCC(C#N)c1ccc(Cl)cn1 (stereo not given)	3470
N#Cc1cccc(C(C#N)c2ccc(F)cc2)n1 (stereo not given)	200
CCCCC(c1ccc(Cl)cc1)c1nn[nH]n1 (stereo not given)	3190
COCCC(C#N)c1ccc(F)cc1 (stereo not given)	1270
COCCC(C#N)c1ccc(Cl)cc1 (stereo not given)	6270
N#CC(c1ccc(Cl)cc1)c1ncccc1Cl (stereo not given)	3.09
N#CC(c1ccc(Cl)cc1)c1cccc(C(F)(F)F)n1 (stereo not given)	25.4
COCCOCCC(C#N)c1ccc(F)cc1 (stereo not given)	165
CN(C)CCCC(C#N)c1ccc(F)cc1 (stereo not given)	589

same assay, conditions: Purified PvdQ, 4-MU laurate hydrolysis, at 19.5 µM (top of the series)

Structure (SMILES)	activity change, negative = inhibition
CCCCC(C#N)c1ccccn1 (stereo not given)	inactive
CCCCC(C#N)c1ccc(F)cn1 (stereo not given)	inactive
COCCNC(C#N)c1ccc(Cl)cc1 (stereo not given)	inactive
